Measurements published in ChEMBL document CHEMBL2406970, “Synthesis and bioevaluation of a series of α-pyrone derivatives as potent activators of Nrf2/ARE pathway (part I)” (Eur J Med Chem, 2013).
The source made the active and inactive calls. The calls are words filed in the database; no cut-off is given here.

Each compound was assayed on HCT-116 (assay: Induction of NQO-1 expression in human HCT116 cells at 20 uM up to 24 hrs by Western blot analysis in presence of MEK1/2 inhibitor PD98059). Conditions: not given.
Format: functional, cell-based

**Q.** With `Cc1cc(O)c(C(=O)/C=C/c2ccccc2F)c(=O)o1` as the compound, how does the Activity read?
**A.** inactive

These compounds were tested on HCT-116 (assay: Induction of Nrf2 expression in human HCT116 cells at 20 uM up to 24 hrs by Western blot analysis in presence of MEK1/2 inhibitor PD98059). Conditions: not given.
Format: functional, cell-based

**Q.** With `Cc1cc(O)c(C(=O)/C=C/c2ccccc2F)c(=O)o1` as the compound, how does the Activity read?
**A.** inactive

These compounds were tested on HCT-116 (assay: Induction of HO-1 expression in human HCT116 cells at 20 uM up to 24 hrs by Western blot analysis in presence of MEK1/2 inhibitor PD98059). Conditions: not given.
Format: functional, cell-based

**Q.** How did the Activity turn out when `Cc1cc(O)c(C(=O)/C=C/c2ccccc2F)c(=O)o1` was run?
**A.** inactive

The compounds below were run against T1, Nuclear factor erythroid 2-related factor 2 (Homo sapiens) (UniProt Q16236) (assay: Activation of NRF2 in human HCT116 cells assessed as ERK1/2 phosphorylation at 20 uM after 30 mins to 1 hr by Western blot analysis in presence of MEK1/2 inhibitor PD98059). Conditions: HCT-116.
T1 sequence (whole entry): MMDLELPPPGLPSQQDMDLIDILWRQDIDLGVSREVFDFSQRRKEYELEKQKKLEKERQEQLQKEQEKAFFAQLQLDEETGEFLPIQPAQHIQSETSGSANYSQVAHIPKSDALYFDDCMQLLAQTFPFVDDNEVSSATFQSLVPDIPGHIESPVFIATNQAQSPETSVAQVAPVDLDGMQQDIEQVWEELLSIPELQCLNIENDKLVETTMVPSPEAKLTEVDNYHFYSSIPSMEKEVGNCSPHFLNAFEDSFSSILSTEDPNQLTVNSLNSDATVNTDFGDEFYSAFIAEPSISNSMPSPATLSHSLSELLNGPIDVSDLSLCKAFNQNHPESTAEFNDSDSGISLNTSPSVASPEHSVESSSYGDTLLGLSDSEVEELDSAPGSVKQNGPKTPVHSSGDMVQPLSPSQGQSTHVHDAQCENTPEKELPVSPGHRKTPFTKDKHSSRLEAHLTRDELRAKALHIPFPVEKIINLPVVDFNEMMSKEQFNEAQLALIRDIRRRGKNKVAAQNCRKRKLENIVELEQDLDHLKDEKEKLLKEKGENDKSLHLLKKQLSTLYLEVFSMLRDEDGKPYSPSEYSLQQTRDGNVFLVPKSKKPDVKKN
Format: cell-based

**Q.** With `Cc1cc(O)c(C(=O)/C=C/c2ccccc2F)c(=O)o1` as the compound, how does the Activity read?
**A.** inactive

Each compound was assayed against T1, Nuclear factor erythroid 2-related factor 2 (Homo sapiens) (assay: Activation of NRF2 in human HCT116 cells assessed as expression of ERK1/2 at 20 uM up to 24 hrs by Western blot analysis). Conditions: HCT-116.
Format: cell-based

**Q.** With `Cc1cc(O)c(C(=O)/C=C/c2ccccc2F)c(=O)o1` as the compound, how does the Activity read?
**A.** inactive

Each compound was assayed against T1, Nuclear factor erythroid 2-related factor 2 (Homo sapiens) (assay: Activation of NRF2 in human HCT116 cells assessed as ERK1/2 phosphorylation at 20 uM after 30 mins to 1 hr by Western blot analysis). Conditions: HCT-116.
Format: cell-based

**Q.** `Cc1cc(O)c(C(=O)/C=C/c2ccccc2F)c(=O)o1` was tested. Which Activity did it give?
**A.** Active

These compounds were tested against T2, Keap1/Nrf2 (Homo sapiens) (UniProt Q16236+Q14145) (assay: Induction of Nrf2/Keap1 in human HCT116 cells assessed as induction of ARE activity at 20 uM after 12 hrs by luciferase reporter gene assay in presence of MEK1/2 inhibitor PD98059). Conditions: HCT-116.
T2 sequence (Q14145 whole entry, looked up, one chain of several): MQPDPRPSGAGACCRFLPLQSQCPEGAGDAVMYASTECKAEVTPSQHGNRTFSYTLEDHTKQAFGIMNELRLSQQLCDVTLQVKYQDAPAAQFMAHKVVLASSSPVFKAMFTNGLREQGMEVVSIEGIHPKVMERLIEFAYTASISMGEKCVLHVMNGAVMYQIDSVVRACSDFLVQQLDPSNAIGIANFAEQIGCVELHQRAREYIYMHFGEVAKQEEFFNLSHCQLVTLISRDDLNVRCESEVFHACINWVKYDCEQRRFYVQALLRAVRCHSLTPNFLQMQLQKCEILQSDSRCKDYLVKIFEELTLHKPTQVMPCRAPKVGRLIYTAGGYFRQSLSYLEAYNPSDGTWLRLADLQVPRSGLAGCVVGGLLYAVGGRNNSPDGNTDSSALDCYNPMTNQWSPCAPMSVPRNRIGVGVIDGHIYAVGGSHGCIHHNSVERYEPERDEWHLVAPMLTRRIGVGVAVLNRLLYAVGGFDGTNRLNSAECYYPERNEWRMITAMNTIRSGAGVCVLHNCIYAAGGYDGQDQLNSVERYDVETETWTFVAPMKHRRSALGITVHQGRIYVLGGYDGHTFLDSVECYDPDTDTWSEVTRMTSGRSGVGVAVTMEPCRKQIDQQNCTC
Format: cell-based

**Q.** Which Activity does the source give for `Cc1cc(O)c(C(=O)/C=C/c2ccccc2F)c(=O)o1` here?
**A.** inactive

Each compound was assayed on HCT-116 (assay: Induction of nuclear translocation of Nrf2 in human HCT116 cells at 20 uM after 1 hr by Western blot analysis). Conditions: not given.
Format: functional, cell-based

**Q.** Which Activity does the source give for `Cc1cc(O)c(C(=O)/C=C/c2ccccc2F)c(=O)o1` here?
**A.** Active

The compounds below were run on HCT-116 (assay: Induction of nuclear translocation of Nrf2 in human HCT116 cells at 20 uM after 24 hrs by Western blot analysis). Conditions: not given.
Format: functional, cell-based

**Q.** For `Cc1cc(O)c(C(=O)/C=C/c2ccccc2F)c(=O)o1`, which Activity is on record?
**A.** inactive

The compounds below were run on HCT-116 (assay: Induction of Nrf2 expression in human HCT116 cells at 20 uM after 2 hrs by Western blot analysis). Conditions: not given.
Format: functional, cell-based

**Q.** With `Cc1cc(O)c(C(=O)/C=C/c2ccccc2F)c(=O)o1` as the compound, how does the Activity read?
**A.** Active

These compounds were tested on HCT-116 (assay: Induction of NQO-1 expression in human HCT116 cells at 20 uM after 24 hrs by Western blot analysis). Conditions: not given.
Format: functional, cell-based

**Q.** `Cc1cc(O)c(C(=O)/C=C/c2ccccc2F)c(=O)o1` was tested. Which Activity did it give?
**A.** Active

These compounds were tested on HCT-116 (assay: Induction of HO-1 expression in human HCT116 cells at 20 uM after 8 hrs by Western blot analysis). Conditions: not given.
Format: functional, cell-based

**Q.** For `Cc1cc(O)c(C(=O)/C=C/c2ccccc2F)c(=O)o1`, which Activity is on record?
**A.** Active

What follows are compounds tested on HCT-116 (assay: Cytotoxicity against human HCT116 cells by MTT assay). Conditions: not given.
Format: functional, cell-based
Outline: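 HCT116 cells were cultured in McCoy's 5A with 10% FBS and exposed to a range of compound concentrations. MTT was added for 4 h, the solution removed and DMSO added. OD was read at 570 nm, and inhibition calculated as [1 − (OD_test − OD_blank)/(OD_control − OD_blank)] × 100%.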

**Q.** With `Cc1cc(O)c(C(=O)/C=C/c2ccccc2Cl)c(=O)o1` as the compound, how does the IC50 read?
**A.** > 100 µM

**Q.** How did the IC50 turn out when `Cc1cc(O)c(C(=O)/C=C/c2ccccc2F)c(=O)o1` was run?
**A.** > 100 µM

**Q.** With `Cc1cc(O)c(C(=O)/C=C/c2ccc(F)cc2)c(=O)o1` as the compound, how does the IC50 read?
**A.** > 100 µM

**Q.** Which IC50 does the source give for `Cc1cc(O)c(C(=O)/C=C/c2ccc(Cl)cc2Cl)c(=O)o1` here?
**A.** 88.7 µM

**Q.** Which IC50 does the source give for `COc1cc(/C=C/C(=O)c2c(O)cc(C)oc2=O)cc(OC)c1OC` here?
**A.** > 100 µM

**Q.** For `Cc1cc(O)c(C(=O)/C=C/c2ccc3ccccc3c2)c(=O)o1`, which IC50 is on record?
**A.** > 100 µM

**Q.** How did the IC50 turn out when `Cc1cc(O)c(C(=O)/C=C/c2ccc(N(C)C)cc2)c(=O)o1` was run?
**A.** > 100 µM

**Q.** `Cc1cc(O)c(C(=O)/C=C/c2ccccc2)c(=O)o1` was tested. Which IC50 did it give?
**A.** > 100 µM

**Q.** `Cc1cc(O)c(C(=O)/C=C/c2ccc(Cl)cc2)c(=O)o1` was tested. Which IC50 did it give?
**A.** 87.4 µM

**Q.** How did the IC50 turn out when `Cc1cc(O)c(C(=O)/C=C/c2ccc([N+](=O)[O-])cc2)c(=O)o1` was run?
**A.** 65 µM

**Q.** `CCOc1ccc(/C=C/C(=O)c2c(O)cc(C)oc2=O)cc1` was tested. Which IC50 did it give?
**A.** > 100 µM

**Q.** How did the IC50 turn out when `COc1ccc(/C=C/C(=O)c2c(O)cc(C)oc2=O)c(OC)c1` was run?
**A.** > 100 µM

**Q.** Which IC50 does the source give for `Cc1cc(O)c(C(=O)/C=C/c2ccc(C#N)cc2)c(=O)o1` here?
**A.** 66 µM

The compounds below were run against T2, Keap1/Nrf2 (Homo sapiens) (assay: Induction of Nrf2/Keap1 in human HCT116 cells assessed as induction of ARE activity after 12 hrs by luciferase reporter gene assay). Conditions: HCT-116.
Format: cell-based

**Q.** Which Activity does the source give for `Cc1cc(O)c(C(=O)/C=C/c2ccccc2F)c(=O)o1` here?
**A.** Dose-dependent effect

These compounds were tested against T2, Keap1/Nrf2 (Homo sapiens) (assay: Induction of Nrf2/Keap1 in human HCT116 cells assessed as induction of ARE activity at 20 uM after 12 hrs by luciferase reporter gene assay relative to control). Conditions: HCT-116.
Format: cell-based

**Q.** `Cc1cc(O)c(C(=O)/C=C/c2ccccc2Cl)c(=O)o1` was tested. Which fold change (FC) did it give?
**A.** 5.08

**Q.** For `Cc1cc(O)c(C(=O)/C=C/c2ccccc2F)c(=O)o1`, which fold change (FC) is on record?
**A.** 7.08

**Q.** For `Cc1cc(O)c(C(=O)/C=C/c2ccc(F)cc2)c(=O)o1`, which fold change (FC) is on record?
**A.** 6.33

**Q.** `Cc1cc(O)c(C(=O)/C=C/c2ccc(Cl)cc2Cl)c(=O)o1` was tested. Which fold change (FC) did it give?
**A.** 5.49

**Q.** With `COc1cc(/C=C/C(=O)c2c(O)cc(C)oc2=O)cc(OC)c1OC` as the compound, how does the fold change (FC) read?
**A.** 8.58

**Q.** For `Cc1cc(O)c(C(=O)/C=C/c2ccc3ccccc3c2)c(=O)o1`, which fold change (FC) is on record?
**A.** 1.37

**Q.** How did the fold change (FC) turn out when `Cc1cc(O)c(C(=O)/C=C/c2ccc(N(C)C)cc2)c(=O)o1` was run?
**A.** 4.55

**Q.** How did the fold change (FC) turn out when `Cc1cc(O)c(C(=O)/C=C/c2ccccc2)c(=O)o1` was run?
**A.** 4.21

**Q.** `Cc1cc(O)c(C(=O)/C=C/c2ccc(Cl)cc2)c(=O)o1` was tested. Which fold change (FC) did it give?
**A.** 6.97

**Q.** For `Cc1cc(O)c(C(=O)/C=C/c2ccc([N+](=O)[O-])cc2)c(=O)o1`, which fold change (FC) is on record?
**A.** 4.77

**Q.** With `CCOc1ccc(/C=C/C(=O)c2c(O)cc(C)oc2=O)cc1` as the compound, how does the fold change (FC) read?
**A.** 4.66

**Q.** `COc1ccc(/C=C/C(=O)c2c(O)cc(C)oc2=O)c(OC)c1` was tested. Which fold change (FC) did it give?
**A.** 8.21

**Q.** For `Cc1cc(O)c(C(=O)/C=C/c2ccc(C#N)cc2)c(=O)o1`, which fold change (FC) is on record?
**A.** 3.68

The compounds below were run on HCT-116 (assay: Induction of nuclear translocation of Nrf2 in human HCT116 cells at 20 uM after 1 to 2 hrs by immunofluorescence staining in presence of MEK1/2 inhibitor PD98059). Conditions: not given.

**Q.** With `Cc1cc(O)c(C(=O)/C=C/c2ccccc2F)c(=O)o1` as the compound, how does the Activity read?
**A.** inactive

The compounds below were run against T2, Keap1/Nrf2 (Homo sapiens) (assay: Induction of Nrf2/Keap1 in human HepG2-ARE-C8 cells assessed as induction of ARE activity at 50 uM after 12 hrs by luciferase reporter gene assay relative to control). Conditions: not given.

**Q.** `Cc1cc(O)c(C(=O)/C=C/c2ccccc2Cl)c(=O)o1` was tested. Which fold change (FC) did it give?
**A.** 0.95

**Q.** How did the fold change (FC) turn out when `Cc1cc(O)c(C(=O)/C=C/c2ccccc2F)c(=O)o1` was run?
**A.** 3.04

**Q.** How did the fold change (FC) turn out when `Cc1cc(O)c(C(=O)/C=C/c2ccc(F)cc2)c(=O)o1` was run?
**A.** 5.79

**Q.** For `Cc1cc(O)c(C(=O)/C=C/c2ccc(Cl)cc2Cl)c(=O)o1`, which fold change (FC) is on record?
**A.** 3.27

**Q.** With `COc1cc(/C=C/C(=O)c2c(O)cc(C)oc2=O)cc(OC)c1OC` as the compound, how does the fold change (FC) read?
**A.** 5.25

**Q.** With `Cc1cc(O)c(C(=O)/C=C/c2ccc3ccccc3c2)c(=O)o1` as the compound, how does the fold change (FC) read?
**A.** 2.17

**Q.** With `Cc1cc(O)c(C(=O)/C=C/c2ccc(N(C)C)cc2)c(=O)o1` as the compound, how does the fold change (FC) read?
**A.** 8.09

**Q.** For `Cc1cc(O)c(C(=O)/C=C/c2ccccc2)c(=O)o1`, which fold change (FC) is on record?
**A.** 6.84

**Q.** Which fold change (FC) does the source give for `Cc1cc(O)c(C(=O)/C=C/c2ccc(Cl)cc2)c(=O)o1` here?
**A.** 6.28

**Q.** How did the fold change (FC) turn out when `Cc1cc(O)c(C(=O)/C=C/c2ccc([N+](=O)[O-])cc2)c(=O)o1` was run?
**A.** 2.48

**Q.** With `CCOc1ccc(/C=C/C(=O)c2c(O)cc(C)oc2=O)cc1` as the compound, how does the fold change (FC) read?
**A.** 5.5

**Q.** With `COc1ccc(/C=C/C(=O)c2c(O)cc(C)oc2=O)c(OC)c1` as the compound, how does the fold change (FC) read?
**A.** 6.81

**Q.** With `Cc1cc(O)c(C(=O)/C=C/c2ccc(C#N)cc2)c(=O)o1` as the compound, how does the fold change (FC) read?
**A.** 2.07
